From ChEMBL document CHEMBL3351600, “Sulfur, selenium and tellurium pseudopeptides: synthesis and biological evaluation” (Bioorg Med Chem, 2014)

Legend:
NCI-H522 = experiment: Growth inhibition of human NCI-H522 cells after 48 hrs; type: functional; conditions: NCI-H522, 48 h
Method in brief: (§1)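 NCI-60 human tumour cell line panel screen run at the US National Cancer Institute under its standard cytotoxicity protocol. It covers leukaemia, NSCLC, colon, CNS, melanoma, ovarian, renal, prostate and breast lines. An initial single-dose test was followed by five-dose testing with 48 h compound exposure.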

[1] = Growth inhibition of human UO31 cells after 48 hrs; type: functional; conditions: UO-31, 48 h
Method in brief: (§2)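 Run by the NCI 58-cell-line screen under its standard cytotoxicity protocol. Compounds were first tested at a single dose, then at five doses. Cells were exposed to compound for 48 h.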

Pseudomonas aeruginosa = experiment: Antimicrobial activity against Pseudomonas aeruginosa assessed as inhibition at 20 ug/6 mm disk after 1 to 2 days by agar diffusion assay; type: functional
Method in brief: (§3)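 Standard agar diffusion: 6-mm paper disks loaded with 20 µg of compound were placed on inoculated plates. Inhibition-zone diameter (mm) was read after 1 and 2 days of growth.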

[2] = Growth inhibition of human UACC62 cells after 48 hrs; type: functional; conditions: UACC-62, 48 h; method in brief: as §2
CAKI-1 = experiment: Growth inhibition of human CAKI-1 cells after 48 hrs; type: functional; conditions: CAKI-1, 48 h; method in brief: as §1
Staphylococcus aureus = experiment: Antimicrobial activity against Staphylococcus aureus assessed as inhibition at 20 ug/6 mm disk after 1 to 2 days by agar diffusion assay; type: functional; method in brief: as §3
HT-29 = experiment: Growth inhibition of human HT-29 cells after 48 hrs; type: functional; conditions: HT-29, 48 h; method in brief: as §1
[3] = Growth inhibition of human SF539 cells after 48 hrs; type: functional; conditions: SF-539, 48 h; method in brief: as §1
[4] = Cytotoxicity against human fibroblasts assessed as cell viability after 24 hrs incubation by MTT assay; type: cell-based; conditions: Fibroblast
Method in brief: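 Cell lines came from DSMZ; primary human fibroblasts served as non-cancer controls. Cells were grown in medium with 10% FCS, seeded at 50,000 cells/ml, and grown 2 days at 37 °C, 10% CO2. Serial dilutions were then added for 24 h. MTT (final 0.5 mg/ml) was added for 2 h. Formazan was pelleted, PBS-washed, dissolved in isopropanol/0.4% HCl and read at 590 nm. Two parallel experiments were run. IC50 was taken as the concentration giving 50% of untreated-control absorbance.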

SF-268 = experiment: Growth inhibition of human SF268 cells after 48 hrs; type: functional; conditions: SF-268, 48 h; method in brief: as §1
SNB-19 = experiment: Growth inhibition of human SNB19 cells after 48 hrs; type: functional; conditions: SNB-19, 48 h, read-out: pLC50 (the source's name) (converted); method in brief: as §2
Mycolicibacterium phlei = experiment: Antimicrobial activity against Mycobacterium phlei assessed as inhibition at 20 ug/6 mm disk after 1 to 2 days by agar diffusion assay; type: functional; method in brief: as §3
Escherichia coli = experiment: Antimicrobial activity against Escherichia coli tolC assessed as inhibition at 20 ug/6 mm disk after 1 to 2 days by agar diffusion assay; type: functional; method in brief: as §3
MDA-MB-468 = experiment: Growth inhibition of human MDA-MB-468 cells after 48 hrs; type: functional; conditions: MDA-MB-468, 48 h; method in brief: as §1
SN12C = experiment: Growth inhibition of human SN12C cells after 48 hrs; type: functional; method in brief: as §2
[5] = Growth inhibition of human OVCAR8 cells after 48 hrs; type: functional; conditions: OVCAR-8, 48 h; method in brief: as §1
NCI-H460 = experiment: Growth inhibition of human NCI-H460 cells after 48 hrs; type: functional; conditions: NCI-H460, 48 h, read-out: pLC50 (the source's name) (converted); method in brief: as §1
SK-OV-3 = experiment: Growth inhibition of human SKOV3 cells after 48 hrs; type: functional; conditions: SK-OV-3, 48 h; method in brief: as §2
Micrococcus luteus = experiment: Antimicrobial activity against Micrococcus luteus assessed as inhibition at 20 ug/6 mm disk after 1 to 2 days by agar diffusion assay; type: functional; method in brief: as §3
MDA-MB-231 = experiment: Growth inhibition of human MDA-MB-231 cells after 48 hrs; type: functional; conditions: MDA-MB-231, 48 h; method in brief: as §1
[6] = Growth inhibition of human UACC257 cells after 48 hrs; type: functional; conditions: UACC-257, 48 h; method in brief: as §2
SK-MEL-2 = experiment: Growth inhibition of human SK-MEL-2 cells after 48 hrs; type: functional; conditions: SK-MEL-2, 48 h; method in brief: as §1
[7] = Growth inhibition of human HCT116 cells after 48 hrs; type: functional; conditions: HCT-116, 48 h; method in brief: as §1
[8] = Growth inhibition of human PC3 cells after 48 hrs; type: functional; conditions: PC-3, 48 h; method in brief: as §1
MCF7 = experiment: Growth inhibition of human MCF7 cells after 48 hrs; type: functional; conditions: MCF7, 48 h; method in brief: as §1
[9] = Growth inhibition of human RXF393 cells after 48 hrs; type: functional; conditions: RXF 393, 48 h; method in brief: as §1
[10] = Growth inhibition of human BT549 cells after 48 hrs; type: functional; conditions: BT-549, 48 h; method in brief: as §1
[11] = Growth inhibition of human OVCAR4 cells after 48 hrs; type: functional; conditions: OVCAR-4, 48 h; method in brief: as §1
M14 = experiment: Growth inhibition of human M14 cells after 48 hrs; type: functional; conditions: M14, 48 h; method in brief: as §1
NCI-H23 = experiment: Growth inhibition of human NCI-H23 cells after 48 hrs; type: functional; conditions: NCI-H23, 48 h, read-out: pLC50 (the source's name) (converted); method in brief: as §1
[12] = Growth inhibition of human NCI-ADR-RES cells after 48 hrs; type: functional; method in brief: as §1
ACHN = experiment: Growth inhibition of human ACHN cells after 48 hrs; type: functional; method in brief: as §1
[13] = read-out: pLC50 (the source's name) (converted)

With `COc1ccc(N(CC(=O)NCCC[Te]c2ccccc2)C(=O)CCSC2=C(C)C(=O)c3ccccc3C2=O)cc1` the GI50 (NCI-H522) was 1.07 µM, the CC50 (NCI-H522; [13]) was > 100 µM and the TGI (NCI-H522; read-out: pTGI (converted)) was 3.39 µM. It also gave a GI50 [1] of 1.66 µM, an LC50 [1] of 8.71 µM and a TGI ([1]; read-out: pTGI (converted)) of 2.19 µM. The “diameter of the inhibition zone (DIZ)” value (Pseudomonas aeruginosa) was 0 mm, the GI50 [2] was 1.91 µM and the CC50 [2, 13] was 19.1 µM. For the same molecule, the TGI ([2]; read-out: pTGI (converted)) was 4.9 µM, the GI50 (CAKI-1) was 3.09 µM and the LC50 (CAKI-1) was 21.4 µM. For the same molecule, the TGI (CAKI-1; read-out: pTGI (converted)) was 6.17 µM, the “diameter of the inhibition zone (DIZ)” value (Staphylococcus aureus) was 11 mm and the GI50 (HT-29) was 1.62 µM. It also gave a CC50 (HT-29; [13]) of 50.1 µM, a TGI (HT-29; read-out: pTGI (converted)) of 4.9 µM and a GI50 [3] of 2.14 µM. The CC50 [3, 13] was 7.08 µM, the TGI ([3]; read-out: pTGI (converted)) was 3.89 µM and the IC50 [4] was 4 µM. The GI50 (SF-268) was 0.468 µM, the CC50 (SF-268; [13]) was 5.5 µM and the TGI (SF-268; read-out: pTGI (converted)) was 1.86 µM. The CC50 (SNB-19) was 56.2 µM, the “diameter of the inhibition zone (DIZ)” value (Mycolicibacterium phlei) was 15 mm and the “diameter of the inhibition zone (DIZ)” value (Escherichia coli) was 12 mm. It also gave a GI50 (MDA-MB-468) of 1.66 µM, an LC50 (MDA-MB-468) of 6.76 µM and a TGI (MDA-MB-468; read-out: pTGI (converted)) of 3.39 µM. It also gave an LC50 (SN12C) of 23.4 µM, a GI50 [5] of 0.589 µM and an LC50 [5] of 30.9 µM. For the same molecule, the TGI ([5]; read-out: pTGI (converted)) was 3.8 µM, the CC50 (NCI-H460) was 4.68 µM and the GI50 (SK-OV-3) was 1.86 µM. The CC50 (SK-OV-3; [13]) was 8.71 µM, the TGI (SK-OV-3; read-out: pTGI (converted)) was 3.98 µM and the “diameter of the inhibition zone (DIZ)” value (Micrococcus luteus) was 8 mm. For the same molecule, the GI50 (MDA-MB-231) was 1.23 µM, the LC50 (MDA-MB-231) was 14.8 µM and the TGI (MDA-MB-231; read-out: pTGI (converted)) was 3.89 µM. It also gave a GI50 [6] of 2.04 µM, a CC50 [6, 13] of 16.6 µM and a TGI ([6]; read-out: pTGI (converted)) of 5.01 µM. For the same molecule, the GI50 (SK-MEL-2) was 2.29 µM, the CC50 (SK-MEL-2; [13]) was 14.8 µM and the TGI (SK-MEL-2; read-out: pTGI (converted)) was 5.01 µM. For the same molecule, the GI50 [7] was 0.339 µM, the CC50 [7, 13] was 5.5 µM and the TGI ([7]; read-out: pTGI (converted)) was 1.29 µM. For the same molecule, the LC50 [8] was 14.8 µM, the GI50 (MCF7) was 0.49 µM and the LC50 (concentration killing 50% of cells) (MCF7) was 75.9 µM. It also gave a TGI (MCF7; read-out: pTGI (converted)) of 12 µM, a GI50 [9] of 1.86 µM and an LC50 [9] of 7.94 µM. For the same molecule, the TGI ([9]; read-out: pTGI (converted)) was 3.8 µM, the LC50 (concentration killing 50% of cells) [10] was 16.6 µM and the GI50 [11] was 2.63 µM. The LC50 [11] was 31.6 µM, the TGI ([11]; read-out: pTGI (converted)) was 10.2 µM and the GI50 (M14) was 0.759 µM. The CC50 (M14; [13]) was 5.25 µM, the TGI (M14; read-out: pTGI (converted)) was 2.14 µM and the CC50 (NCI-H23) was 20.4 µM. It also gave a GI50 [12] of 0.955 µM, an LC50 [12] of 41.7 µM and a TGI ([12]; read-out: pTGI (converted)) of 5.01 µM. It also gave a GI50 (ACHN) of 1.35 µM, an LC50 (ACHN) of 6.76 µM and a TGI (ACHN; read-out: pTGI (converted)) of 3.02 µM.
